Measurements published in ChEMBL document CHEMBL1121808 (1981).
Peptide text beside a SMILES is read from it.

Tests used:
Format in all cases: functional
[1] = Relative potency expressed in percent to that of neurotensin was measured using perfused rat heart assay
Outline: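 Male albino Wistar rats heparinized i.p. (2.5 mg/rat), then killed. Hearts perfused with filtered, oxygenated Krebs at 37 °C by peristaltic pump, flow raised over 5 min to 8 mL/min (perfusion pressure 70–90 mmHg). Stabilized 30 min before peptide infusion. Read-out: change in perfusion pressure via aortic-cannula side-arm transducer.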

[2] = Relative potency expressed in percent to that of neurotensin was measured using rat stomach strips assay
[3] = Relative potency expressed in percent to that of neurotensin was measured using guinea pig atria
Outline: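 Both atria dissected free of ventricles, fat and blood; beating spontaneously under 0.5 g resting tension in 15-mL baths of oxygenated Krebs at 30 °C. Equilibrated 45–60 min before peptide exposure. Contractile force recorded isometrically via force-displacement transducer.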

Compound | Relative potency [1] | Relative potency [2] | Relative potency [3]
CC[C@H](C)[C@H](NC(=O)[C@H](Cc1ccc(O)cc1)NC(=O)[C@@H]1CCCN1C(=O)[C@@H](C)NC(=O)[C@H](CCCN=C(N)N)NC(=O)[C@@H]1CCCN1C(=O)[C@H](CCCCN)NC(=O)[C@H](CC(N)=O)NC(=O)[C@H](CCC(=O)O)NC(=O)[C@H](Cc1ccc(O)cc1)NC(=O)[C@H](CC(C)C)NC(=O)[C@@H]1CCC(=O)N1)C(=O)N[C@@H](CC(C)C)C(=O)O | 0.3% | 1.5% | 2.6%
CC[C@H](C)[C@H](NC(=O)[C@H](Cc1ccc(O)cc1)NC(=O)[C@@H]1CCCN1C(=O)[C@H](CCCNC(=N)N)NC(=O)[C@@H](N)CCCNC(=N)N)C(=O)N[C@@H](CC(C)C)C(=O)O | 102% | 69% | 52%
CC[C@H](C)[C@H](NC(=O)[C@H](Cc1ccc(O)cc1)NC(=O)CNC(=O)[C@H](CCCN=C(N)N)NC(=O)[C@H](CCCN=C(N)N)NC(=O)[C@@H]1CCCN1C(=O)[C@H](CCCCN)NC(=O)[C@H](CC(N)=O)NC(=O)[C@H](CCC(=O)O)NC(=O)[C@H](Cc1ccc(O)cc1)NC(=O)[C@H](CC(C)C)NC(=O)[C@@H]1CCC(=O)N1)C(=O)N[C@@H](CC(C)C)C(=O)O | <0.01% | ~0.01% | ~0.01%
CC[C@H](C)[C@H](NC(=O)[C@H](Cc1ccc(O)cc1)NC(=O)[C@@H]1CCCN1C(=O)[C@H](CCCN=C(N)N)NC(=O)[C@H](CCCN=C(N)N)NC(=O)[C@@H]1CCCN1C(=O)[C@H](CCCCN)NC(=O)[C@H](CC(N)=O)NC(=O)[C@H](CCC(=O)O)NC(=O)[C@H](Cc1ccc(O)cc1)NC(=O)[C@@H](N)CC(C)C)C(=O)N[C@@H](CC(C)C)C(=O)O | 87% | 90% | 94%
CC[C@H](C)[C@H](NC(=O)[C@H](Cc1ccc(O)cc1)NC(=O)[C@@H]1CCCN1C(=O)[C@H](CCCN=C(N)N)NC(=O)[C@H](CCCN=C(N)N)NC(=O)[C@@H]1CCCN1C(=O)[C@H](CCCCN)NC(=O)[C@H](CC(N)=O)NC(=O)[C@H](CCC(=O)O)NC(=O)[C@H](Cc1ccc(O)cc1)NC(=O)[C@H](CC(C)C)NC(=O)[C@@H]1CCC(=O)N1)C(=O)O | 0.03% | 0.65% | 0.09%
CC[C@H](C)[C@H](NC(=O)[C@H](C)NC(=O)[C@@H]1CCCN1C(=O)[C@H](CCCN=C(N)N)NC(=O)[C@H](CCCN=C(N)N)NC(=O)[C@@H]1CCCN1C(=O)[C@H](CCCCN)NC(=O)[C@H](CC(N)=O)NC(=O)[C@H](CCC(=O)O)NC(=O)[C@H](Cc1ccc(O)cc1)NC(=O)[C@H](CC(C)C)NC(=O)[C@@H]1CCC(=O)N1)C(=O)N[C@@H](CC(C)C)C(=O)O | 0.01% | 0.01% | <0.01%
CC[C@H](C)[C@H](NC(=O)[C@@H](Cc1c[nH]c2ccccc12)NC(=O)[C@@H]1CCCN1C(=O)[C@H](CCCN=C(N)N)NC(=O)[C@H](CCCN=C(N)N)NC(=O)[C@@H]1CCCN1C(=O)[C@H](CCCCN)NC(=O)[C@H](CC(N)=O)NC(=O)[C@H](CCC(=O)O)NC(=O)[C@H](Cc1ccc(O)cc1)NC(=O)[C@H](CC(C)C)NC(=O)[C@@H]1CCC(=O)N1)C(=O)N[C@@H](CC(C)C)C(=O)O | 0.1% | 0.64% | 0.01%
CC(C)C[C@H](NC(=O)[C@@H]1CCC(=O)N1)C(=O)N[C@@H](Cc1ccc(O)cc1)C(=O)N[C@@H](CCC(=O)O)C(=O)N[C@@H](CC(N)=O)C(=O)N[C@@H](CCCCN)C(=O)N1CCC[C@H]1C(=O)N[C@@H](CCCN=C(N)N)C(=O)N[C@@H](CCCN=C(N)N)C(=O)N1CCC[C@H]1C(=O)O | 0% | 0% | 0%
CC[C@H](C)[C@H](NC(=O)[C@H](Cc1c[nH]c2ccccc12)NC(=O)[C@@H]1CCCN1C(=O)[C@H](CCCN=C(N)N)NC(=O)[C@H](CCCN=C(N)N)NC(=O)[C@@H]1CCCN1C(=O)[C@H](CCCCN)NC(=O)[C@H](CC(N)=O)NC(=O)[C@H](CCC(=O)O)NC(=O)[C@H](Cc1ccc(O)cc1)NC(=O)[C@H](CC(C)C)NC(=O)[C@@H]1CCC(=O)N1)C(=O)N[C@@H](CC(C)C)C(=O)O | 102% | 130% | 3.2%
CC[C@H](C)[C@H](NC(=O)[C@H](Cc1ccccc1)NC(=O)[C@@H]1CCCN1C(=O)[C@H](CCCN=C(N)N)NC(=O)[C@H](CCCN=C(N)N)NC(=O)[C@@H]1CCCN1C(=O)[C@H](CCCCN)NC(=O)[C@H](CC(N)=O)NC(=O)[C@H](CCC(=O)O)NC(=O)[C@H](Cc1ccc(O)cc1)NC(=O)[C@H](CC(C)C)NC(=O)[C@@H]1CCC(=O)N1)C(=O)N[C@@H](CC(C)C)C(=O)O | 1.4% | 16% | 15%
CC(C)C[C@H](NC(=O)[C@@H]1CCC(=O)N1)C(=O)N[C@@H](Cc1ccc(O)cc1)C(=O)N[C@@H](CCC(=O)O)C(=O)N[C@@H](CC(N)=O)C(=O)N[C@@H](CCCCN)C(=O)N1CCC[C@H]1C(=O)N[C@@H](CCCN=C(N)N)C(=O)N[C@@H](CCCN=C(N)N)C(=O)N1CCC[C@H]1C(=O)N[C@@H](Cc1ccc(O)cc1)C(=O)O | <0.01% | <0.01% | <0.01%
CC[C@H](C)[C@H](NC(=O)[C@H](Cc1ccc(O)cc1)NC(=O)[C@@H]1CCCN1C(=O)[C@H](CCCN=C(N)N)NC(=O)[C@H](CCCN=C(N)N)NC(=O)[C@@H]1CCCN1C(=O)[C@@H](N)CCCCN)C(=O)N[C@@H](CC(C)C)C(=O)O | 84% | 78% | 73%
CC[C@H](C)[C@H](NC(=O)[C@@H](Cc1ccccc1)NC(=O)[C@@H]1CCCN1C(=O)[C@H](CCCN=C(N)N)NC(=O)[C@H](CCCN=C(N)N)NC(=O)[C@@H]1CCCN1C(=O)[C@H](CCCCN)NC(=O)[C@H](CC(N)=O)NC(=O)[C@H](CCC(=O)O)NC(=O)[C@H](Cc1ccc(O)cc1)NC(=O)[C@H](CC(C)C)NC(=O)[C@@H]1CCC(=O)N1)C(=O)N[C@@H](CC(C)C)C(=O)O | <0.01% | ~0.02% | ~0.01%
CC[C@H](C)[C@H](NC(=O)[C@H](CC(C)C)NC(=O)[C@@H]1CCCN1C(=O)[C@H](CCCN=C(N)N)NC(=O)[C@H](CCCN=C(N)N)NC(=O)[C@@H]1CCCN1C(=O)[C@H](CCCCN)NC(=O)[C@H](CC(N)=O)NC(=O)[C@H](CCC(=O)O)NC(=O)[C@H](Cc1ccc(O)cc1)NC(=O)[C@H](CC(C)C)NC(=O)[C@@H]1CCC(=O)N1)C(=O)N[C@@H](CC(C)C)C(=O)O | 0.01% | ~0.03% | < 0.01%
CC[C@H](C)[C@H](NC(=O)[C@H](Cc1ccc(O)cc1)NC(=O)[C@@H]1CCCN1C(=O)[C@@H](N)CCCN=C(N)N)C(=O)N[C@@H](CC(C)C)C(=O)O | 1.6% | 11% | 1.3%
CC[C@H](C)[C@H](NC(=O)[C@H](Cc1ccc(O)cc1)NC(=O)[C@@H]1CCCN1)C(=O)N[C@@H](CC(C)C)C(=O)O (H-PYIL-OH) | 0% | 0% | 0%
H-ENKPRRPYIL-OH | 92% | 85% | 99%
H-PRRPYIL-OH | 59% | 65% | 49%
H-YENKPRRPYIL-OH | 85% | 90% | 84%
